# Results: ChEMBL document CHEMBL1150625, “New terpenoid constituents from Eunicea pinta” (J Nat Prod, 2002)
# Calls of active or inactive are those of the source. The rule behind the calls is not given here.
# Assays:
# NCI-H322M = assay: Cytotoxicity against human NCI-H322M cells; format: functional, cell-based
# Summary of the method: (§1)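 Tested in vitro in the NCI 60 human tumour cell-line panel, with the screen run at the National Cancer Institute. Growth inhibition was read for each line and reported as IC50 in µg/mL.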
# TK-10 = assay: Cytotoxicity against human TK10 cells; format: functional, cell-based; summary of the method: as §1
# A498 = assay: Cytotoxicity against human A498 cells; format: functional, cell-based; summary of the method: as §1
# ACHN = assay: Cytotoxicity against human ACHN cells; format: functional, cell-based; summary of the method: as §1
# [1] = tested on: Mycobacterium tuberculosis; assay: Antitubercular activity against Mycobacterium tuberculosis H37Rv assessed as inhibition of microbial growth at 6.25 ug/mL; format: functional
# CAKI-1 = assay: Cytotoxicity against human Caki1 cells; format: functional, cell-based; summary of the method: as §1
# MOLT-4 = assay: Cytotoxicity against human MOLT4 cells; format: functional, cell-based; summary of the method: as §1
# SR = assay: Cytotoxicity against human SR cells; format: functional, cell-based; summary of the method: as §1
structure (smiles),measurement,setting,value
C=C1C(=O)O[C@H]2C(=O)[C@H](C)CCC/C(C)=C/CC[C@@]3(C)O[C@@H]3C[C@@H]12,IC50,NCI-H322M,0.9 µg/mL
same,IC50,TK-10,0.13 µg/mL
C=C[C@H]1CC[C@H]2[C@@H]3CC=C4C[C@@H](O[C@@H]5OC[C@@H](O)[C@H](O)[C@H]5O)CC[C@]4(C)[C@H]3CC[C@]12C,IC50,A498,4.2 µg/mL
same,IC50,ACHN,2.8 µg/mL
same,inhibition at 6.25 µg/mL,[1],52%
same,IC50,CAKI-1,6.6 µg/mL
C=C1C(=O)OC2C(=O)[C@H](C)CCC/C(C)=C/CC[C@@]3(C)O[C@@H]3C[C@@H]12 (stereo not given in full),inhibition,[1],inactive
C=C1C(=O)O[C@H]2C(=O)[C@H](C)CCC[C@](C)(OO)/C=C/C[C@@]3(C)O[C@@H]3C[C@@H]12 [UPROLIDE H],IC50,MOLT-4,0.01 µg/mL
same,inhibition,[1],inactive
same,IC50,SR,0.07 µg/mL
